From PubChem BioAssay AID504405 (Broad Institute, 2011)
Results filed as inconclusive are left out. Calls of active or inactive are those of the source.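 Rule for the calls: active = fitted curve crosses 10% of positive-control caspase signal within tested doses in every repeat test; inconclusive = repeat tests disagree, or any test inconclusive; inactive = the rest.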

Tested on: not listed separately
Experiment: caspase activation in parental wild-type MEFs, dose response, counter-screen for A1 inhibitor project, cell-based, wild-type MEF, CaspaseGlo luminescence, dry powder, set 3 (AID 504405)
Conditions: wild-type MEF caspase activation, CaspaseGlo luminescence, 3 h; at 35 µM (top of the series)
In short: (§1)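 System: Unprimed wild-type MEF cells | Medium: RPMI-1640 plus 10% FBS | Times: 3 h compound at 37 °C, 1 h CaspaseGlo at RT | Technique: CaspaseGlo luminescence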
In the case of `Cc1ccc(Sc2c(Sc3ccc(C)cc3)c3ccccc3n(C)c2=O)cc1`, the caspase activation is reported as 0.922% (inactive). In the case of `Cc1ccc(Sc2c(Sc3ccc(C)cc3)c3ccccc3n(Cc3ccccc3)c2=O)cc1`, the caspase activation is reported as 0.126% (inactive). With `CCn1c(=O)c([N+](=O)[O-])c(Sc2ccc(C)cc2)c2ccccc21` the caspase activation was 0.226% (inactive). With `COc1ccc(CCNc2nc(N3CCCC3)nc(N3CCCC3)n2)cc1OC` the caspase activation was -0.327% (inactive). With `COc1ccc(N2CCN(c3nc(NCCc4ccc(OC)c(OC)c4)nc(N4CCOCC4)n3)CC2)cc1` the caspase activation was 0.165% (inactive). With `Cn1c(=O)c(Sc2ccccn2)c(Sc2ccccn2)c2ccccc21` the caspase activation was 0.793% (inactive). With `COc1c([N+](=O)[O-])c(=O)n(C)c2ccccc12` the caspase activation was 0.426% (inactive). With `O=c1[nH]c2ccccc2c(O)c1[N+](=O)[O-]` the caspase activation was 0.522% (inactive). In the case of `COc1ccc(CCNc2nc(N3CCOCC3)nc(N3CCOCC3)n2)cc1OC`, the caspase activation is reported as 0.145% (inactive). With `Cn1c(=O)c([N+](=O)[O-])c(S(C)(=O)=O)c2ccccc21` the caspase activation was -0.856% (inactive). With `COCCn1c(=O)c([N+](=O)[O-])c(Cl)c2ccccc21` the caspase activation was -0.545% (inactive). For `COc1nc2ccccc2c(Cl)c1[N+](=O)[O-]`, the caspase activation was 6.45% (inactive). In the case of `CCn1c(=O)c(Sc2ccc(C)cc2)c(Sc2ccc(C)cc2)c2ccccc21`, the caspase activation is reported as 0.52% (inactive). For `COc1nc2ccccc2c(Sc2ccc(C)cc2)c1[N+](=O)[O-]`, the caspase activation was 0.723% (inactive). For `O=C(COc1ccc(Cl)cc1Cl)NNc1nc(N2CCOCC2)nc(N2CCOCC2)n1`, the caspase activation was -0.598% (inactive). With `Cc1ccc(S(=O)(=O)c2c([N+](=O)[O-])c(=O)n(C)c3ccccc23)cc1` the caspase activation was -0.89% (inactive). With `Cc1ccc(Sc2c([N+](=O)[O-])c(=O)n(C)c3ccccc23)cc1` the caspase activation was 5.89% (inactive). In the case of `COCCn1c(=O)c(Sc2ccc(C)cc2)c(Sc2ccc(C)cc2)c2ccccc21`, the caspase activation is reported as 0.603% (inactive). With `C/C(=N\Nc1nc(N2CCCCC2)nc(N2CCCCC2)n1)c1ccc(F)cc1` the caspase activation was 0.38% (inactive).

Tested on: wild-type MEF caspase activation, CaspaseGlo luminescence, 3 h
Experiment: as above
Conditions: not given
In short: as §1
In the case of `O=c1c([N+](=O)[O-])c(Cl)c2ccccc2n1Cc1ccccc1`, the AC10 is reported as 11.8 µM.
